Rows were chosen to be rich in hits. Some 2.1% of all compounds tested hit in one or more screens of this group.
FID counter: fluorescent intercalator displacement, NS3 helicase counter-screen | DNA fluorescent intercalator displacement, fluorescence | 290,000 tested, 0.17% active | inhibition, % at 7.9 µM; in the data active = inhibition above about 37%;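 note: 0% = vehicle and 100% = reference compound; higher means more ethidium bromide displaced from hairpin DNA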
IMP-1 inh: inhibitors of Pseudomonas aeruginosa IMP-1 metallo-beta-lactamase | purified IMP-1, nitrocefin hydrolysis, epi-absorbance fluorescence | inhibition, % at 5.6 µM | 290,000 tested, 0.45% active | AID 1556;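 active = inhibition above the mean plus 3 SD of all compounds in the same screening run, cut at about 4.5% in these data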;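 note: 0% = IMP-1 with DMSO and 100% = DMSO wells lacking enzyme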
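System: purified IMP-1 / Input: IMP-1 dispensed at 0.2 nM / Medium: 50 mM HEPES pH 7.1, 50 µM ZnSO4, 0.05% Brij 35 / Timing: 15 min enzyme–compound preincubation, then 25 min nitrocefin reaction, 25 °C / Technique: plate fluorescence quenching by hydrolysis product, ex 480/em 530 nm / Repeats: singlicate testing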
UBC9 SUMO inh: SUMOylation inhibition | HTRF SUMOylation assay, SAE1/SAE2 + UBC9, in vitro | inhibition, % at 35 µM | 290,000 tested, 0.36% active; in the data active = inhibition above about 50%, passing the limit was not always enough
Target sequence (P63279 whole entry, looked up): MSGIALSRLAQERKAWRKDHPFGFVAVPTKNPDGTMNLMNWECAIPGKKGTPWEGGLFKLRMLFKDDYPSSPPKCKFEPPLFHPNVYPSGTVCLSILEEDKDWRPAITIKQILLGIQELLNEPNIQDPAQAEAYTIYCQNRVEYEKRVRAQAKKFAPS
VIM-2 inh: inhibitors of Pseudomonas aeruginosa VIM-2 metallo-beta-lactamase. purified VIM-2, nitrocefin hydrolysis, epi-absorbance fluorescence. inhibition, % at 5.6 µM. 290,000 tested, 0.89% active. AID 1527;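 active = inhibition above the mean of all tested compounds plus 3 SD, cutoff set per screening run, cut at about 7.5% in these data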;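 note: red hydrolysis product quenches plate fluorescence so inhibitors raise well fluorescence; 0% = enzyme with DMSO and 100% = DMSO without enzyme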
HCV NS3 hel inh: HCV NS3 helicase inhibition; NS3 helicase DNA unwinding, Cy5 molecular beacon fluorescence; inhibition, % at 10.9 µM; 290,000 tested, 0.56% active; AID 1800;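 active = inhibition above the mean of all tested compounds plus 3 SD, set per campaign, cut at about 35% in these data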;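 note: 0% = DMSO wells and 100% = thioflavine S control wells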
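Assay system: hepatitis C virus NS3 helicase domain fragment enzyme. Also added: annealed dual-labelled DNA beacon duplex, ATP-started. Timing: 1 h reaction at 25 °C, ATP-initiated. Technique: Cy5 fluorescence at 0 and 60 min, beacon hairpin quenching. Evaluation: % inhibition of unwinding. Replication: one well per compound.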
Starred values were filed as active, the others as inactive.

`CCOc1ccccc1CN1CCC(CO)(CCOc2ccccc2)CC1` gave FID counter 42.1*, IMP-1 inh 0.9, UBC9 SUMO inh -3.2, VIM-2 inh -0.8 and HCV NS3 hel inh -39.1.
For Cc1cccc2c3nc4ccccc4nc3n(C)c12 the results were FID counter -21.3, IMP-1 inh -2.8, UBC9 SUMO inh 0.4, VIM-2 inh 9.7* and HCV NS3 hel inh -8.3.
For CCN(Cc1cc2ccccc2[nH]c1=O)C(=O)c1cccc([N+](=O)[O-])c1 the results were FID counter -11.7, IMP-1 inh -3.1, UBC9 SUMO inh 1.6, VIM-2 inh -1.8 and HCV NS3 hel inh -2.3.
For CC(=O)c1ccc(N2CCN(C(=S)Nc3ccc(Oc4ccccc4)cc3)CC2)cc1 the results were FID counter -8.0, IMP-1 inh -4.8, UBC9 SUMO inh -2.0, VIM-2 inh -2.8 and HCV NS3 hel inh -3.8.
CCCCN(CC)CCNC(=O)c1cc2c(=O)[nH]c3ccccc3c2n1C was read as FID counter 4.8, IMP-1 inh -1.1, UBC9 SUMO inh 6.3, VIM-2 inh 6.0 and HCV NS3 hel inh -1.0.
Screening Cc1ccc2nc(N=C(N)N)nc(C)c2c1 returned FID counter 7.5, IMP-1 inh -0.9, UBC9 SUMO inh 10.7, VIM-2 inh 10.9* and HCV NS3 hel inh 3.5.
For O=C1C([N+](=O)[O-])=C(O)c2cccc3cccc1c23 the results were FID counter 1.2, IMP-1 inh -0.4, UBC9 SUMO inh -31.3, VIM-2 inh 2.8 and HCV NS3 hel inh 24.0.
`CC(C)C(=O)NC(=S)Nc1ccccc1C(=O)Nc1ccccc1` gave FID counter -5.9, IMP-1 inh 19.0*, UBC9 SUMO inh -9.1, VIM-2 inh -2.9 and HCV NS3 hel inh 14.1.
For Cc1ccc(CNC(=O)c2cc3c(=O)n(C)c4ccccc4c3n2C)cc1 the results were FID counter -0.6, IMP-1 inh -2.6, UBC9 SUMO inh 12.0, VIM-2 inh 0.5 and HCV NS3 hel inh 11.2.
CCCN(CCC)CCCNC(=O)c1cc2c(=O)[nH]c3ccccc3c2n1C was read as FID counter 1.2, IMP-1 inh -0.7, UBC9 SUMO inh -8.5, VIM-2 inh 8.9* and HCV NS3 hel inh -9.4.
`CCn1nc(C)cc1C(=O)N1CCCC(N2CCN(Cc3ccc4c(c3)OCO4)CC2)C1` (stereo not given) gave FID counter -6.1, IMP-1 inh -0.2, UBC9 SUMO inh 21.4, VIM-2 inh -2.1 and HCV NS3 hel inh -1.2.
For COc1ccc(C(=O)NCCCc2nc3ccccc3n2Cc2ccccc2C)cc1OC the results were FID counter -36.9, IMP-1 inh -1.1, UBC9 SUMO inh -4.6, VIM-2 inh -2.2 and HCV NS3 hel inh -9.1.
`Cc1ccc(-n2c(O)c(C=Nc3ccccc3-c3n[nH]c(=S)[nH]c3=O)c3ccccc3c2=O)cc1C` gave FID counter -38.6, IMP-1 inh -3.0, UBC9 SUMO inh 53.0*, VIM-2 inh -3.0 and HCV NS3 hel inh 6.2.
Screening CC(Oc1cc2oc(=O)c3c(c2cc1Cl)CCC3)C(=O)NCC1CCC(C(=O)O)CC1 (stereo not given) returned FID counter -48.2, IMP-1 inh -0.9, UBC9 SUMO inh -3.4, VIM-2 inh 6.8 and HCV NS3 hel inh 5.5.
For O=C1/C(=C\c2cccc(O)c2)SC(=S)N1Cc1ccccc1 the results were FID counter 2.5, IMP-1 inh 1.8, UBC9 SUMO inh -19.3, VIM-2 inh -0.4 and HCV NS3 hel inh 25.8.
CCCCn1[nH]c(-c2ccccc2)cc1=O was read as FID counter -6.3, IMP-1 inh -3.0, UBC9 SUMO inh 79.6*, VIM-2 inh -3.5 and HCV NS3 hel inh 10.2.
`CCOC(=O)N1CCN(C(=O)CN(c2ccccc2)S(C)(=O)=O)CC1` gave FID counter -4.5, IMP-1 inh -2.2, UBC9 SUMO inh 15.8, VIM-2 inh 1.2 and HCV NS3 hel inh -3.0.
`CSc1nc(N(CCO)CCO)c2sc3nc(-c4ccco4)c4c(c3c2n1)CCC4` gave FID counter -21.7, IMP-1 inh 12.4*, UBC9 SUMO inh 62.0*, VIM-2 inh 1.4 and HCV NS3 hel inh 32.2.
Screening O=C1c2ccccc2-c2cccc(C(=O)N3CCN(C(=O)c4ccccc4)CC3)c21 returned FID counter -20.9, IMP-1 inh -1.4, UBC9 SUMO inh 8.9, VIM-2 inh -1.0 and HCV NS3 hel inh -10.7.
For Cc1nc2c(=O)n(C)c(=O)n(C)c2nc1Cl the results were FID counter -1.0, IMP-1 inh -5.1, UBC9 SUMO inh 0.5, VIM-2 inh -0.1 and HCV NS3 hel inh 0.3.
`Cc1ccc2c(SCC(=O)NCc3ccco3)nc(-c3ccc(F)cc3)nc2c1` gave FID counter -2.8, IMP-1 inh -2.6, UBC9 SUMO inh 59.0*, VIM-2 inh -3.4 and HCV NS3 hel inh 2.1.
`CC(C)CC(=O)NC(=S)Nc1ccccc1C(=O)Nc1ccccc1` gave FID counter -4.0, IMP-1 inh 11.6*, UBC9 SUMO inh -3.4, VIM-2 inh -4.6 and HCV NS3 hel inh -3.9.
Screening COCCn1c(SCC(=O)Nc2ccccc2OC)nc2ccccc2c1=O returned FID counter -30.1, IMP-1 inh -3.2, UBC9 SUMO inh -6.2, VIM-2 inh -1.8 and HCV NS3 hel inh 2.0.
CC1CCN(CCCn2c(=S)[nH]c3ccc(N4CCOCC4)cc3c2=O)CC1 was read as FID counter 1.4, IMP-1 inh -0.9, UBC9 SUMO inh 55.6*, VIM-2 inh -3.7 and HCV NS3 hel inh 5.8.
Screening CCOC(=O)C1=C(C)Nc2nc3ccccc3n2C1c1ccc(O)cc1 (stereo not given) returned FID counter 14.1, IMP-1 inh 29.4*, UBC9 SUMO inh 4.0, VIM-2 inh -4.2 and HCV NS3 hel inh 25.8.
For Cc1ccc(N2NC(C)(c3cccs3)NC2=S)cc1 (stereo not given) the results were FID counter 2.0, IMP-1 inh -2.4, UBC9 SUMO inh 4.1, VIM-2 inh -2.5 and HCV NS3 hel inh 7.3.
`N#C/C(=C(/O)c1ccc(Cl)c([N+](=O)[O-])c1)c1nc2ccccc2[nH]1` gave FID counter -0.2, IMP-1 inh -3.3, UBC9 SUMO inh 25.5, VIM-2 inh -2.7 and HCV NS3 hel inh -4.0.
For O=C1OC(c2ccc(F)cc2)=C/C1=C\c1ccc(O)cc1 the results were FID counter -1.7, IMP-1 inh -3.7, UBC9 SUMO inh 10.5, VIM-2 inh -0.8 and HCV NS3 hel inh 11.3.
Screening O=C(Nc1ccc(Cl)cc1)N(Cc1nnc2n1CCCCC2)c1ccccc1 returned FID counter -31.6, IMP-1 inh 5.4*, UBC9 SUMO inh 2.7, VIM-2 inh -0.2 and HCV NS3 hel inh 2.2.
Cc1cc(C)cc(N2CCCn3c2nc2c3c(=O)[nH]c(=O)n2C)c1 was read as FID counter -22.6, IMP-1 inh -2.8, UBC9 SUMO inh 6.0, VIM-2 inh 3.2 and HCV NS3 hel inh 2.0.
COc1cccc(N2CCN(C(=S)Nc3cc(C)cc(C)c3)CC2)c1 was read as FID counter 0.3, IMP-1 inh -3.0, UBC9 SUMO inh 9.8, VIM-2 inh -2.4 and HCV NS3 hel inh 8.8.
For CN(C)c1ccc2nc3ccc(=[N+](C)C)cc-3sc2c1 the results were FID counter 74.0*, IMP-1 inh -1.9, UBC9 SUMO inh -226.4, VIM-2 inh 5.0 and HCV NS3 hel inh 30.9.

Compound activity (PubChem)
